Source: ChEMBL document CHEMBL1157562, “Piperazinyl glutamate pyridines as potent orally bioavailable P2Y12 antagonists for inhibition of platelet aggregation” (J Med Chem, 2010)

Experiments:
P2Y purinoceptor 12 = P2Y purinoceptor 12 (Homo sapiens, UniProt Q9H244); assay: Displacement of [33P]ADP from human recombinant P2Y12 receptor expressed in CHO cells; format: cell-based
Method in brief: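 Washed membranes from CHO cells expressing synthetic human P2Y12, incubated 1 h at room temperature with 0.2 nM 33P-MeSADP in 50 mM Tris/100 mM NaCl/1 mM EDTA. Compound was tested as a 7-point 3-fold series in triplicate. Nonspecific binding was defined with 300 nM 2-MeSADP, followed by filtration.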

[1] = Antiplatelet aggregation activity against adenosine diphosphate-induced human platelet rich plasma assessed as inhibition of platelet aggregation by turbidimetric method; format: functional; conditions: Homo sapiens, Platelet, Plasma
Method in brief: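 Human PRP, prepared by two-step centrifugation and adjusted to 330 000 platelets/μL with PPP. Compound was preincubated 5 min at 37 °C in 0.5% DMSO, then 20 μM ADP was added. OD626 was read kinetically for 15 min at 37 °C with mixing between reads.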

Sequence of P2Y purinoceptor 12 (Q9H244 whole entry): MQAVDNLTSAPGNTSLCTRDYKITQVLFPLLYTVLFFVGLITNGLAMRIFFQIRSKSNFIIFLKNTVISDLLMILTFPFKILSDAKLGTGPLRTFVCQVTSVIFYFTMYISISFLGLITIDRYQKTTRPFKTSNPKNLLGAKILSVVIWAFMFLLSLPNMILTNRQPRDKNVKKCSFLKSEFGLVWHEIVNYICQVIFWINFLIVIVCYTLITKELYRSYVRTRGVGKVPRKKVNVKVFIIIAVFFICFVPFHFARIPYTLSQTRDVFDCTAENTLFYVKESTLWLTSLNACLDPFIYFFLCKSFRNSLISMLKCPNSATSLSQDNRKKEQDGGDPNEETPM

SMILES | Ki (P2Y purinoceptor 12) | IC50 [1]
O=C(O)CC[C@H](NC(=O)c1cccc(-c2ccccc2)n1)C(=O)N1CCN(C(=O)OC2CCCCC2)CC1 | 0.044 µM | > 100 µM
CCCCCCOC(=O)N1CCN(C(=O)[C@H](CCC(=O)O)NC(=O)c2cccc(-c3ccccc3)n2)CC1 |  | 19 µM
CCCC(=O)N1CCN(C(=O)[C@H](CCC(=O)O)NC(=O)c2cccc(-c3ccccc3)n2)CC1 | 3.1 µM | > 100 µM
CCCCNC(=O)N1CCN(C(=O)[C@H](CCC(=O)O)NC(=O)c2cccc(-c3ccccc3)n2)CC1 | 0.613 µM | > 100 µM
CCOC(=O)N1CCN(C(=O)[C@H](CCC(=O)O)NC(=O)c2nccc(-c3ccccc3)n2)CC1 | 1.19 µM | 74 µM
C#CCCOC(=O)N1CCN(C(=O)[C@H](CCC(=O)O)NC(=O)c2cccc(-c3ccccc3)n2)CC1 | 0.079 µM | > 100 µM
CC(C)OC(=O)N1CCN(C(=O)[C@H](CCC(=O)O)NC(=O)c2cccc(-c3ccccc3)n2)CC1 | 0.28 µM | > 100 µM
CCCCCOC(=O)N1CCN(C(=O)[C@H](CCC(=O)O)NC(=O)c2cc(NC(=O)N3CCCCC3)cc(-c3ccccc3)n2)CC1 | 0.0058 µM | > 10 µM
CCCCCOC(=O)N1CCN(C(=O)[C@H](CCC(=O)O)NC(=O)c2cc(NC(C)=O)cc(-c3ccccc3)n2)CC1 | 0.0062 µM | > 10 µM
CCCCS(=O)(=O)N1CCN(C(=O)[C@H](CCC(=O)O)NC(=O)c2cccc(-c3ccccc3)n2)CC1 | > 3.59 µM | > 100 µM
O=C(O)CC[C@H](NC(=O)c1cccc(-c2ccccc2)n1)C(=O)N1CCN(C(=O)OCC2CCC2)CC1 | 0.028 µM | > 100 µM
O=C(O)CC[C@H](NC(=O)c1cccc(-c2ccccc2)n1)C(=O)N1CCN(C(=O)OCCC2CC2)CC1 | 0.015 µM | > 100 µM
CCCCCOC(=O)N1CCN(C(=O)[C@H](CCC(=O)O)NC(=O)c2cc(NC(=O)CNC)cc(-c3ccccc3)n2)CC1 | 0.0057 µM | > 10 µM
CCCCOC(=O)N1CCN(C(=O)[C@H](CCC(=O)O)NC(=O)c2cc(N(C)CCOC)cc(-c3ccccc3)n2)CC1 | 0.004 µM | > 100 µM
CCCCCOC(=O)N1CCN(C(=O)[C@H](CCC(=O)O)NC(=O)c2cc(NC(=O)C3CCOCC3)cc(-c3ccccc3)n2)CC1 | 0.0085 µM | > 10 µM
CCCCCOC(=O)N1CCN(C(=O)[C@H](CCC(=O)O)NC(=O)c2cc(NC(=O)OCCOC)cc(-c3ccccc3)n2)CC1 | 0.0014 µM | > 10 µM
O=C(O)CC[C@H](NC(=O)c1cccc(-c2ccccc2)n1)C(=O)N1CCN(C(=O)c2ccccc2)CC1 | 1.88 µM | > 100 µM
CCCCCNC(=O)N1CCN(C(=O)[C@H](CCC(=O)O)NC(=O)c2cccc(-c3ccccc3)n2)CC1 | 0.055 µM | > 100 µM
CC(C)CN1CCN(C(=O)[C@H](CCC(=O)O)NC(=O)c2cccc(-c3ccccc3)n2)CC1 | > 3.8 µM | > 100 µM

SMILES | Ki (P2Y purinoceptor 12) | IC50 [1]
CCCCCOC(=O)N1CCN(C(=O)[C@H](CCC(=O)O)NC(=O)c2cc(N(C)CCOC)cc(-c3ccccc3)n2)CC1 | 0.0021 µM | > 100 µM
CCCCCCN1CCN(C(=O)[C@H](CCC(=O)O)NC(=O)c2cccc(-c3ccccc3)n2)CC1 | > 2.71 µM | > 100 µM
Cc1cccc(N2CCN(C(=O)[C@H](CCC(=O)O)NC(=O)c3cc(-c4ccccc4)cc(-c4ccccc4)c3)CC2)c1 | 1.43 µM | > 100 µM
CCCNC(=O)N1CCN(C(=O)[C@H](CCC(=O)O)NC(=O)c2cccc(-c3ccccc3)n2)CC1 | 0.277 µM | > 100 µM
CCOC(=O)N1CCN(C(=O)[C@H](CCC(=O)O)NC(=O)c2cc(-c3ccccc3)cc(-c3ccccc3)n2)CC1 | 0.015 µM | 76 µM
CCCCOC(=O)N1CCN(C(=O)[C@H](CCC(=O)O)NC(=O)c2cccc(-c3ccccc3)n2)CC1 |  | 28 µM
Cc1cccc(N2CCN(C(=O)[C@H](CCC(=O)O)NC(=O)c3cc(-c4ccccc4)cc(-c4ccccc4)n3)CC2)c1 | 0.15 µM | > 100 µM
CCOC(=O)N1CCN(C(=O)[C@H](CCC(=O)O)NC(=O)c2cc(-c3ccccc3)nc(-c3ccccc3)n2)CC1 | 0.356 µM | > 100 µM
O=C(O)CC[C@H](NC(=O)c1cccc(-c2ccccc2)n1)C(=O)N1CCN(C(=O)OC2CCCC2)CC1 | 0.047 µM | > 100 µM
CC(C)(C)OC(=O)CC[C@H](NC(=O)c1cccc(-c2ccccc2)n1)C(=O)N1CCNCC1 | > 5.68 µM | > 100 µM
CCCCCOC(=O)N1CCN(C(=O)[C@H](CCC(=O)O)NC(=O)c2cc(NC(=O)NC(C)C)cc(-c3ccccc3)n2)CC1 | 0.0027 µM | > 10 µM
CCNC(=S)N1CCN(C(=O)[C@H](CCC(=O)O)NC(=O)c2cccc(-c3ccccc3)n2)CC1 | 0.009 µM | 39 µM
CCCCCNC(=S)N1CCN(C(=O)[C@H](CCC(=O)O)NC(=O)c2cccc(-c3ccccc3)n2)CC1 | 0.006 µM | 42 µM
CCOC(=O)N1CCN(C(=O)[C@H](CCC(=O)O)NC(=O)c2cc(N(C)C)cc(-c3ccccc3)n2)CC1 | 0.045 µM | > 100 µM
Cc1cccc(N2CCN(C(=O)[C@H](CCC(=O)O)NC(=O)c3cccc(-c4ccccc4)c3)CC2)c1 | 1.31 µM | > 100 µM
CCCNC(=S)N1CCN(C(=O)[C@H](CCC(=O)O)NC(=O)c2cccc(-c3ccccc3)n2)CC1 | 0.042 µM | 81 µM
Cc1cccc(N2CCN(C(=O)[C@H](CCC(=O)O)NC(=O)c3cc(-c4ccccc4)ccn3)CC2)c1 | > 5.7 µM | > 100 µM
CCOC(=O)N1CCN(C(=O)[C@H](CCC(=O)O)NC(=O)c2ccccn2)CC1 | > 5.4 µM | > 100 µM
CCCCCN1CCN(C(=O)[C@H](CCC(=O)O)NC(=O)c2cccc(-c3ccccc3)n2)CC1 | > 3.59 µM | > 100 µM

SMILES | Ki (P2Y purinoceptor 12) | IC50 [1]
O=C(O)CC[C@H](NC(=O)c1cccc(-c2ccccc2)n1)C(=O)N1CCN(C(=O)OCC(F)(F)F)CC1 | 0.094 µM | > 100 µM
CCCCCCCCOC(=O)N1CCN(C(=O)[C@H](CCC(=O)O)NC(=O)c2cccc(-c3ccccc3)n2)CC1 |  | > 100 µM
O=C(O)CC[C@H](NC(=O)c1cccc(-c2ccccc2)n1)C(=O)N1CCN(C(=O)OCc2ccccc2)CC1 | 0.196 µM | > 100 µM
CC(C)(C)CCOC(=O)N1CCN(C(=O)[C@H](CCC(=O)O)NC(=O)c2cccc(-c3ccccc3)n2)CC1 | 0.042 µM | > 100 µM
Cc1cccc(N2CCN(C(=O)[C@H](CCC(=O)O)NC(=O)c3cccc(-c4ccccc4)n3)CC2)c1 |  | > 100 µM
CCOC(=O)N1CCN(C(=O)[C@H](CCC(=O)O)NC(=O)c2cccc(-c3ccccc3)c2)CC1 | 3.64 µM | > 100 µM
CC(=O)N1CCN(C(=O)[C@H](CCC(=O)O)NC(=O)c2cccc(-c3ccccc3)n2)CC1 | > 3.59 µM | > 100 µM
CCOC(=O)N1CCN(C(=O)[C@H](CCC(=O)O)NC(=O)c2cc(-c3ccccc3)nc(-c3ccccc3)c2)CC1 | 0.484 µM | > 50 µM
O=C(O)CC[C@H](NC(=O)c1cccc(-c2ccccc2)n1)C(=O)N1CCN(C(=O)OCCCC(F)(F)F)CC1 | 0.018 µM | 70 µM
CC(C)C(=O)N1CCN(C(=O)[C@H](CCC(=O)O)NC(=O)c2cccc(-c3ccccc3)n2)CC1 | > 3.59 µM | > 100 µM
COCC(=O)N1CCN(C(=O)[C@H](CCC(=O)O)NC(=O)c2cccc(-c3ccccc3)n2)CC1 | > 3.59 µM | > 100 µM
COCCOC(=O)N1CCN(C(=O)[C@H](CCC(=O)O)NC(=O)c2cccc(-c3ccccc3)n2)CC1 | 0.492 µM | > 100 µM
CC(C)CCOC(=O)N1CCN(C(=O)[C@H](CCC(=O)O)NC(=O)c2cccc(-c3ccccc3)n2)CC1 | 0.033 µM | 88 µM
CCCS(=O)(=O)N1CCN(C(=O)[C@H](CCC(=O)O)NC(=O)c2cccc(-c3ccccc3)n2)CC1 | > 3.59 µM | > 100 µM
CCCCCOC(=O)N1CCN(C(=O)[C@H](CCC(=O)O)NC(=O)c2cccc(-c3ccccc3)n2)CC1 |  | 15 µM
CCCOC(=O)N1CCN(C(=O)[C@H](CCC(=O)O)NC(=O)c2cccc(-c3ccccc3)n2)CC1 |  | 62 µM
COC(=O)N1CCN(C(=O)[C@H](CCC(=O)O)NC(=O)c2cccc(-c3ccccc3)n2)CC1 |  | > 100 µM
CCCCCCCOC(=O)N1CCN(C(=O)[C@H](CCC(=O)O)NC(=O)c2cccc(-c3ccccc3)n2)CC1 |  | 56 µM
